# The list is not random: actives were taken first. Their share in the collection is about 3.6%.
# HSF1 inhib – HSF1 inhibition. NIH3T3-HGL HSE-luciferase, MG132-induced, luminescence 8 h; active compounds read low. activity change, negative = inhibition, % at 7.5 µM (by protocol). 300,000 compounds, 0.77% hits. AID 2098;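 active = more than half of replicate wells show activity change below -50%, luminescence cut by over half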;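 also: luciferase reports HSF-1 transcriptional activity via heat shock element; 0% = median of DMSO wells and -100% = zero luminescence signal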
# STAT3 activator – increases IL-6 driven STAT3 reporter signal | U3A cells, IL-6 STAT3-luciferase reporter, luminescence; 100% = signal with IL-6 EC80 alone | activation (% of control), % at 5.6 µM | 190,000 compounds, 0.91% hits;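 active = activation above the screen-wide mean of compound activation plus 3 SD, cut at about 130% in these data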;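 also: 0% = background luminescence of wells with medium and substrate only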
#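 Test system: Human STAT1-deficient U3A cells with stable STAT3-luciferase reporter | Also added: Interleukin-6, 33 ng/mL | Timing: Compound pre-incubation 1 h before IL-6, then 6 h stimulation at 37 °C | Technique: Luciferase reporter luminescence | Read-out: Percent of IL-6-only median luminescence | Benchmarks: IL-6-only wells as 100% reference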
# AHR act – activators of human aryl hydrocarbon receptor; activation, % at 5 µM; P35869; AID 2796; AHR-responsive luciferase reporter cells, luminescence; 320,000 compounds, 2.5% hits; in the data active = activation above about 47%;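 also: 0% = vehicle wells and 100% = reference agonist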
# PolyA inh – blocks polyadenylation in yeast reporter cells; S. cerevisiae SKY197-pL101 polyadenylation reporter, beta-gal luminescence; efflux-impaired pdr1/pdr3 knockout yeast; score 100 = 6 SD above DMSO; 300,000 compounds, 0.02% hits; activity score, % at 12 µM;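 active = lowest replicate activity score at least 50, where 100 means six control SD above control mean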;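 also: yeast exposed to compound for 9 h at 30 °C; higher score means more reporter readthrough which indicates perturbed polyadenylation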
# PERK inh – inhibitors of human PERK kinase; AID 1416; 220,000 compounds, 0.17% hits; Q9NZJ5; CHO PERK-DD fusion, SEAP luminescence translation reporter; inhibition, % at 5.6 µM;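 active = inhibition above the mean inhibition of all tested compounds plus 3 SD, set separately per screening campaign, cut at about 2.9% in these data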;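 also: PERK kinase domain activated by AP20187 dimerizer at 100 nM; 0% = DMSO with dimerizer and 100% = rapamycin at 8.4 µM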
# Hsp70 activator – switches on Hsp70 transcription. HeLa Hsp70 promoter luciferase reporter, luminescence; scaled: vehicle 0, proteasome-inhibitor control 100%. activation, % at 10 µM. 200,000 compounds, 0.04% hits. AID 1203;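 active = activation above the mean across all tested compounds plus 3 SD, cutoff set per campaign, cut at about 5.5% in these data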;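 also: 100% = MG132 at 30 µM as the positive control and 0% = DMSO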
# AHR act confirm – human AHR activation, confirmation | AID 2845 | shares compounds with AHR act | 2,300 compounds, 87% hits | human cells, AHR-responsive luciferase reporter, luminescence | activation, % at 9 µM; in the data active = activation above about 49%;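 also: HepG2 hepatoma cells carrying a DRE-driven firefly luciferase reporter; 0% = vehicle wells and 100% = reference agonist wells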
# PXR counter – PXR activation, counter-screen for AHR activators. shares compounds with AHR act. cell-based PXR reporter, luciferase luminescence. activation, % at 11.6 µM. 2,300 compounds, 88% hits; in the data active = activation above about 11%;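 also: human hepatoma DPX-2 cells expressing full-length human PXR; 0% = DMSO and 100% = reference agonist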
# The depositor's hits bear a star; x = no result shown.
SMILES,HSF1 inhib,STAT3 activator,AHR act,PolyA inh,PERK inh,Hsp70 activator,AHR act confirm,PXR counter
COc1ccc(/C=C/C(=O)c2oc3ccc(F)cc3c2C)cc1,1,103,81*,31,0,0,130*,75*
O=C(CSc1nnc(-c2cccs2)o1)c1cccs1,13,102,4,-8,1,0,x,x
CCn1c2ccccc2c2cc(NC(=O)c3cccc([N+](=O)[O-])c3)ccc21,15,x,86*,0,x,x,89*,33*
Cc1ccccc1NC(=O)c1ccc(C)c(S(=O)(=O)Nc2cccnc2)c1,-2,x,-2,-8,x,x,x,x
C/C(=N\Nc1ccc([N+](=O)[O-])cc1[N+](=O)[O-])c1ccc(-n2nncc2C(C)(C)C)cc1,-4,112,120*,-6,1,0,78*,38*
COc1ccccc1NC(=O)c1ccc(-c2ccc(Br)cc2)o1,3,103,99*,-11,-1,0,105*,11*
COc1ccc2c(c1)O[C@H](c1ccc3c(c1)OCO3)[C@@H](O)C2=O,12,109,87*,-5,1,0,95*,26*
Nc1nc(/C=C/c2ccc(F)cc2)nc(-c2ccccc2O)n1,15,92,109*,3,0,0,136*,18*
C=CCn1cccc(C(=O)Nc2ccc(C)c(C)c2)c1=O,26,x,22,7,x,x,x,x
Cc1ccccc1NS(=O)(=O)c1csc(C(N)=O)c1,0,x,-1,2,x,x,x,x
COc1ccc2cc(CO)c3cc(OC)c(OC)cc3c2c1,x,x,24,x,x,x,x,x
Cc1cccc(N(Cc2ccccc2)C(=O)c2ccccc2S(C)(=O)=O)c1,8,x,13,-3,x,x,x,x
CCn1cnc2cc(NCc3ccc(Br)cc3)ccc21,19,x,107*,8,x,x,113*,46*
CC(Sc1nnc(-c2cccnc2)n1C)C(=O)N1CCOCC1 (stereo unspecified),1,x,2,16,x,x,x,x
O=C(COC(=O)Cc1ccsc1)Nc1ccc(Cl)cn1,x,x,1,x,x,x,x,x
N#Cc1ccc(C23OCCN2CCn2c3c3ccccc3[n+]2[O-])cc1 (stereo unspecified),x,x,112*,x,x,x,122*,46*
COc1cc2ccccc2nn1,-8,x,4,-1,0,x,x,x
Cc1c(/C=N/NC(=O)COc2ccccc2[N+](=O)[O-])c2ccccc2n1C,-3,111,81*,-4,0,0,95*,101*
O=C(CN1CCCCC1)Nc1c2c(nc3ccccc13)N(c1ccccc1)CC2,8,103,132*,-3,1,0,107*,38*
Cc1nnsc1C(=O)Nc1ccc(Cl)cc1,6,87,106*,-3,0,0,64*,26*
O=C1CCc2cc(NS(=O)(=O)c3ccc(Cl)cc3)cc3c2N1CC3,11,x,26,9,x,x,x,x
COc1ccccc1Nc1nc(-c2sc(NC(=O)c3ccccc3)nc2C)cs1,9,97,28,-10,1,0,x,x
CN1C(=O)/C(=C/c2ccccc2OCc2ccccc2F)NC1=S,7,101,93*,-18,1,0,79*,85*
CNC(=O)c1ccsc1NC(=O)c1sc2ccccc2c1Cl,15,103,120*,2,0,1,116*,19*
Clc1ccccc1C1=CC(c2ccco2)n2ncnc2N1 (stereo unspecified),3,x,14,-5,0,x,x,x
SMILES,HSF1 inhib,STAT3 activator,AHR act,PolyA inh,PERK inh,Hsp70 activator,AHR act confirm,PXR counter
CC(C)c1ccc2nc(NC(=O)C3CC3)sc2c1,4,x,89*,15,x,x,79*,39*
CCn1cc(Br)c(C(=O)Nc2ccc(F)cc2F)n1,5,x,99*,0,-1,x,130*,13*
Nc1nccnc1C(=O)OCC(=O)NNC(=O)c1ccccc1,-7,x,0,8,x,x,x,x
O=C(O)c1ccc(Nc2nc(-c3cccnc3)cs2)cc1,3,x,6,22,x,x,x,x
O=C(/C=C/c1ccccc1)N1CCN(CCN2C(=O)c3cccc4cccc(c34)C2=O)CC1,-1,85,102*,6,0,0,83*,51*
Cc1cc(OCc2nc3ccccc3s2)ccc1N,16,x,86*,-4,0,x,92*,34*
O=C(NC1CCCCCC1)C1CC(=O)N(c2ccc(Cl)cc2)C1 (stereo unspecified),0,x,-1,-6,x,x,x,x
Clc1ccc(CCNc2nc3ccccc3n3nnnc23)cc1,26,88,5,22,1,0,x,x
Cc1c(-c2nc3ccccc3[nH]2)cnn1C,x,x,-1,x,x,x,x,x
CNc1nc(N)c([N+](=O)[O-])c(Nc2ccccc2OC)n1,6,x,107*,-17,x,x,93*,18*
CC(=O)c1ccc(-n2ccnc2)cc1,5,x,3,13,2,x,x,x
CC(=O)Cc1cc(O)c2ccccc2c1OC(=O)c1ccccc1,19,110,93*,3,0,0,98*,16*
CCCC(C)C(=O)Nc1nc(C)c(-c2csc(Nc3ccccc3OC)n2)s1 (stereo unspecified),-1,90,124*,22,-1,0,72*,62*
CCC(C(=O)Nc1ccc2[nH]ncc2c1)c1ccccc1 (stereo unspecified),-19,x,4,-13,x,x,x,x
COCCCNc1nc(-c2ccncc2)nc2ccccc12,-3,91,88*,-10,-2,0,103*,56*
c1ccc(Nc2nc(-c3ccccn3)cs2)cc1,23,108,116*,23,-1,0,53*,x
CCN(CC)S(=O)(=O)c1cc(NC(=O)CSc2nnc(-c3cccs3)o2)ccc1C,-1,105,20,-7,0,0,x,x
Cn1c(=O)c(-c2ccccc2N)nc2ccccc21,2,116,41,-3,0,0,x,x
Cc1ccc(/C=N/NC(=O)c2cc3c(s2)CCCC3)o1,x,x,9,x,x,x,x,x
CCc1nnc(NC(=O)CSc2nc(C)cc(C)c2C#N)s1,20,77,102*,2,0,0,62*,45*
O=C(Nc1cccc(-n2cnnn2)c1)c1ccoc1COc1ccc(Cl)cc1,10,x,3,-16,x,x,x,x
CN(C)S(=O)(=O)Oc1ccsc1C(=O)Nc1ccc(Br)cc1,6,89,11,-12,0,0,x,x
CCCCNS(=O)(=O)c1cc2c3c(c1)CCN3C(=O)CC2,0,x,1,10,x,x,x,x
O=C1NCCC/C1=N\Nc1ccc(Br)cc1,-8,x,119*,-23,2,x,124*,21*

# High-throughput results from PubChem BioAssay.
